{"source": "ChEMBL document CHEMBL1146219", "about": "“Synthesis and evaluation of novel radioiodinated benzamides for malignant melanoma” (J Med Chem, 2007)", "conditions_in_all_cases": "in vivo", "key": {"Kidney [1]": {"system": "Kidney", "experiment": "Biodistribution in kidney of B16F0 tumor bearing C57BL/6J mouse at 0.37-0.74 MBq, iv after 24 hrs", "assay_type": "ADME, organism-based", "outline": "(§1)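 Female C57BL/6J mice (15-18 g) were given B16F0 cells subcutaneously in the left flank (0.1 mL of 3 × 10⁶ viable cells/mL in Ca²⁺/Mg²⁺-free PBS) at 6-7 weeks and used after ten days. [¹²³I]benzamide (0.37-0.74 MBq, 100 µL, saline) was injected via the tail vein. Groups of n = 5 were killed by CO₂ and cervical dislocation. Organs were weighed and γ-counted, and the carcass was counted too.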"}, "Blood [2]": {"system": "Blood", "experiment": "Biodistribution in blood of B16F0 tumor bearing C57BL/6J mouse at 0.37-0.74 MBq, iv after 48 hrs", "assay_type": "ADME, organism-based", "outline": "as §1"}, "[3]": {"experiment": "Biodistribution in melanoma of B16F0 tumor bearing C57BL/6J mouse at 0.37-0.74 MBq, iv after 24 hrs", "assay_type": "ADME, organism-based, B16-F0", "outline": "as §1"}, "Brain [4]": {"system": "Brain", "experiment": "Biodistribution in brain of B16F0 tumor bearing C57BL/6J mouse at 0.37-0.74 MBq, iv after 3 hrs", "assay_type": "ADME, organism-based", "outline": "as §1"}, "[5]": {"experiment": "Biodistribution in eye of B16F0 tumor bearing C57BL/6J mouse at 0.37-0.74 MBq, iv after 1 hr in presence of haloperidol", "assay_type": "ADME, organism-based", "outline": "(§2)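 Haloperidol blocking in B16F0-bearing C57BL/6J mice: 1 mg/kg haloperidol was given iv 5 min before the iv [¹²³I]benzamide (0.37-0.74 MBq). Groups of n = 5 were killed at 1 or 24 h. Tissues were weighed and γ-counted as in the biodistribution study and compared with untreated controls by one-way ANOVA, with p < 0.01 taken as significant.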"}, "Lung [6]": {"system": "Lung", "experiment": "Biodistribution in lung of B16F0 tumor bearing C57BL/6J mouse at 0.37-0.74 MBq, iv after 1 hr", "assay_type": "ADME, organism-based", "outline": "as §1"}, "Kidney [7]": {"system": "Kidney", "experiment": "Biodistribution in kidney of B16F0 tumor bearing C57BL/6J mouse at 0.37-0.74 MBq, iv after 3 hrs", "assay_type": "ADME, organism-based", "outline": "as §1"}, "Brain [8]": {"system": "Brain", "experiment": "Biodistribution in brain of B16F0 tumor bearing C57BL/6J mouse at 0.37-0.74 MBq, iv after 24 hrs", "assay_type": "ADME, organism-based", "outline": "as §1"}, "Heart [9]": {"system": "Heart", "experiment": "Biodistribution in heart of B16F0 tumor bearing C57BL/6J mouse at 0.37-0.74 MBq, iv after 1 hr", "assay_type": "ADME, organism-based", "outline": "as §1"}, "Brain [10]": {"system": "Brain", "experiment": "Biodistribution in brain of B16F0 tumor bearing C57BL/6J mouse at 0.37-0.74 MBq, iv after 48 hrs", "assay_type": "ADME, organism-based", "outline": "as §1"}, "Heart [11]": {"system": "Heart", "experiment": "Biodistribution in heart of B16F0 tumor bearing C57BL/6J mouse at 0.37-0.74 MBq, iv after 6 hrs", "assay_type": "ADME, organism-based", "outline": "as §1"}, "Blood [12]": {"system": "Blood", "experiment": "Biodistribution in blood of B16F0 tumor bearing C57BL/6J mouse at 0.37-0.74 MBq, iv after 1 hr", "assay_type": "ADME, organism-based", "outline": "as §1"}, "[13]": {"experiment": "Biodistribution in melanoma of B16F0 tumor bearing C57BL/6J mouse at 0.37-0.74 MBq, iv after 72 hrs", "assay_type": "ADME, organism-based, B16-F0", "outline": "(§3)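 Female C57BL/6J mice (15-18 g) carrying s.c. B16F0 flank tumors (0.1 mL of 3 × 10⁶ viable cells per mL in Ca²⁺/Mg²⁺-free PBS, inoculated at 6-7 weeks, used 10 days later). [¹²³I]tracer 0.37-0.74 MBq in saline, 100 µL, tail-vein i.v. Groups of n = 5 killed at 1-72 h. Organs weighed and γ-counted, carcass activity also counted, values as %ID/g.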"}, "Liver [14]": {"system": "Liver", "experiment": "Biodistribution in liver of B16F0 tumor bearing C57BL/6J mouse at 0.37-0.74 MBq, iv after 48 hrs", "assay_type": "ADME, organism-based", "outline": "as §1"}, "Lung [15]": {"system": "Lung", "experiment": "Biodistribution in lung of B16F0 tumor bearing C57BL/6J mouse at 0.37-0.74 MBq, iv after 24 hrs in presence of haloperidol", "assay_type": "ADME, organism-based", "outline": "as §2"}, "Heart [16]": {"system": "Heart", "experiment": "Biodistribution in heart of B16F0 tumor bearing C57BL/6J mouse at 0.37-0.74 MBq, iv after 48 hrs", "assay_type": "ADME, organism-based", "outline": "as §1"}, "Liver [17]": {"system": "Liver", "experiment": "Biodistribution in liver of B16F0 tumor bearing C57BL/6J mouse at 0.37-0.74 MBq, iv after 1 hr", "assay_type": "ADME, organism-based", "outline": "as §1"}, "Lung [18]": {"system": "Lung", "experiment": "Biodistribution in lung of B16F0 tumor bearing C57BL/6J mouse at 0.37-0.74 MBq, iv after 48 hrs", "assay_type": "ADME, organism-based", "outline": "as §1"}, "Liver [19]": {"system": "Liver", "experiment": "Biodistribution in liver of B16F0 tumor bearing C57BL/6J mouse at 0.37-0.74 MBq, iv after 24 hrs", "assay_type": "ADME, organism-based", "outline": "as §1"}, "Brain [20]": {"system": "Brain", "experiment": "Biodistribution in brain of B16F0 tumor bearing C57BL/6J mouse at 0.37-0.74 MBq, iv after 72 hrs", "assay_type": "ADME, organism-based", "outline": "as §1"}, "Kidney [21]": {"system": "Kidney", "experiment": "Biodistribution in kidney of B16F0 tumor bearing C57BL/6J mouse at 0.37-0.74 MBq, iv after 72 hrs", "assay_type": "ADME, organism-based", "outline": "as §1"}, "Blood [22]": {"system": "Blood", "experiment": "Biodistribution in blood of B16F0 tumor bearing C57BL/6J mouse at 0.37-0.74 MBq, iv after 24 hrs", "assay_type": "ADME, organism-based", "outline": "as §1"}, "[23]": {"experiment": "Biodistribution in tumor of B16F0 tumor bearing C57BL/6J mouse at 0.37-0.74 MBq, iv after 1 hr in presence of haloperidol", "assay_type": "ADME, organism-based, B16-F0", "outline": "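B16F0 tumor-bearing C57BL/6J mice, groups of n = 5, given haloperidol 1 mg/kg i.v. 5 min before the i.v. [¹²³I]tracer (0.37-0.74 MBq). Killed at 1 or 24 h. Tissues γ-counted as for biodistribution and compared with untreated controls by one-way ANOVA, significance p < 0.01.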"}, "Blood [24]": {"system": "Blood", "experiment": "Biodistribution in blood of B16F0 tumor bearing C57BL/6J mouse at 0.37-0.74 MBq, iv after 72 hrs", "assay_type": "ADME, organism-based", "outline": "as §1"}, "Kidney [25]": {"system": "Kidney", "experiment": "Biodistribution in kidney of B16F0 tumor bearing C57BL/6J mouse at 0.37-0.74 MBq, iv after 48 hrs", "assay_type": "ADME, organism-based", "outline": "as §1"}, "[26]": {"experiment": "Biodistribution in melanoma of B16F0 tumor bearing C57BL/6J mouse at 0.37-0.74 MBq, iv after 6 hrs", "assay_type": "ADME, organism-based, B16-F0", "outline": "as §3"}, "Liver [27]": {"system": "Liver", "experiment": "Biodistribution in liver of B16F0 tumor bearing C57BL/6J mouse at 0.37-0.74 MBq, iv after 72 hrs", "assay_type": "ADME, organism-based", "outline": "as §1"}, "Blood [28]": {"system": "Blood", "experiment": "Biodistribution in blood of B16F0 tumor bearing C57BL/6J mouse at 0.37-0.74 MBq, iv after 3 hrs", "assay_type": "ADME, organism-based", "outline": "as §1"}, "[29]": {"experiment": "Biodistribution in melanoma of B16F0 tumor bearing C57BL/6J mouse at 0.37-0.74 MBq, iv after 3 hrs", "assay_type": "ADME, organism-based, B16-F0", "outline": "as §1"}, "Liver [30]": {"system": "Liver", "experiment": "Biodistribution in liver of B16F0 tumor bearing C57BL/6J mouse at 0.37-0.74 MBq, iv after 1 hr in presence of haloperidol", "assay_type": "ADME, organism-based", "outline": "as §2"}, "Liver [31]": {"system": "Liver", "experiment": "Biodistribution in liver of B16F0 tumor bearing C57BL/6J mouse at 0.37-0.74 MBq, iv after 6 hrs", "assay_type": "ADME, organism-based", "outline": "as §1"}, "Kidney [32]": {"system": "Kidney", "experiment": "Biodistribution in kidney of B16F0 tumor bearing C57BL/6J mouse at 0.37-0.74 MBq, iv after 6 hrs", "assay_type": "ADME, organism-based", "outline": "as §1"}, "[33]": {"experiment": "Biodistribution in eye of B16F0 tumor bearing C57BL/6J mouse at 0.37-0.74 MBq, iv after 24 hrs in presence of haloperidol", "assay_type": "ADME, organism-based", "outline": "as §2"}, "Heart [34]": {"system": "Heart", "experiment": "Biodistribution in heart of B16F0 tumor bearing C57BL/6J mouse at 0.37-0.74 MBq, iv after 72 hrs", "assay_type": "ADME, organism-based", "outline": "as §1"}}, "data": [{"smiles": "CCCCN(C)CCCCNC(=O)c1cc([123I])c(NC(C)=O)cc1OC", "values": [{"measurement": "Drug uptake", "setting": "Kidney [1]", "value": 0.12, "unit": "% ID/g"}, {"measurement": "Drug uptake", "setting": "Blood [2]", "value": 0.04, "unit": "% ID/g"}, {"measurement": "Drug uptake", "setting": "[3]", "value": 6.1, "unit": "% ID/g"}, {"measurement": "Drug uptake", "setting": "Brain [4]", "value": 0.04, "unit": "% ID/g"}, {"measurement": "Drug uptake", "setting": "[5]", "value": 16.9, "unit": "% ID/g"}, {"measurement": "Drug uptake", "setting": "Lung [6]", "value": 1.9, "unit": "% ID/g"}, {"measurement": "Drug uptake", "setting": "Kidney [7]", "value": 3.9, "unit": "% ID/g"}, {"measurement": "Drug uptake", "setting": "Brain [8]", "value": 0.01, "unit": "% ID/g"}, {"measurement": "Drug uptake", "setting": "Heart [9]", "value": 0.98, "unit": "% ID/g"}, {"measurement": "Drug uptake", "setting": "Brain [10]", "value": 0.01, "unit": "% ID/g"}, {"measurement": "Drug uptake", "setting": "Heart [11]", "value": 0.75, "unit": "% ID/g"}, {"measurement": "Drug uptake", "setting": "Blood [12]", "value": 1.2, "unit": "% ID/g"}, {"measurement": "Drug uptake", "setting": "[13]", "value": 2.2, "unit": "% ID/g"}, {"measurement": "Drug uptake", "setting": "Liver [14]", "value": 0.38, "unit": "% ID/g"}, {"measurement": "Drug uptake", "setting": "Lung [15]", "value": 0.02, "unit": "% ID/g"}, {"measurement": "Drug uptake", "setting": "Heart [16]", "value": 0.13, "unit": "% ID/g"}, {"measurement": "Drug uptake", "setting": "Liver [17]", "value": 16.8, "unit": "% ID/g"}, {"measurement": "Drug uptake", "setting": "Lung [18]", "value": 0.08, "unit": "% ID/g"}, {"measurement": "Drug uptake", "setting": "Liver [19]", "value": 0.47, "unit": "% ID/g"}, {"measurement": "Drug uptake", "setting": "Brain [20]", "value": 0.01, "unit": "% ID/g"}, {"measurement": "Drug uptake", "setting": "Kidney [21]", "value": 0.1, "unit": "% ID/g"}, {"measurement": "Drug uptake", "setting": "Blood [22]", "value": 0.11, "unit": "% ID/g"}, {"measurement": "Drug uptake", "setting": "[23]", "value": 6.1, "unit": "% ID/g"}, {"measurement": "Drug uptake", "setting": "Blood [24]", "value": 0.05, "unit": "% ID/g"}, {"measurement": "Drug uptake", "setting": "Kidney [25]", "value": 0.07, "unit": "% ID/g"}, {"measurement": "Drug uptake", "setting": "[26]", "value": 8.4, "unit": "% ID/g"}, {"measurement": "Drug uptake", "setting": "Liver [27]", "value": 0.25, "unit": "% ID/g"}, {"measurement": "Drug uptake", "setting": "Blood [28]", "value": 0.95, "unit": "% ID/g"}, {"measurement": "Drug uptake", "setting": "[29]", "value": 9.7, "unit": "% ID/g"}, {"measurement": "Drug uptake", "setting": "Liver [30]", "value": 15.6, "unit": "% ID/g"}, {"measurement": "Drug uptake", "setting": "Liver [31]", "value": 1.8, "unit": "% ID/g"}, {"measurement": "Drug uptake", "setting": "Kidney [32]", "value": 1.2, "unit": "% ID/g"}, {"measurement": "Drug uptake", "setting": "[33]", "value": 18.7, "unit": "% ID/g"}, {"measurement": "Drug uptake", "setting": "Heart [34]", "value": 0.06, "unit": "% ID/g"}]}]}
